Activity calls are given as the source filed them. The rule behind the calls is not given here.
Tests used:
U2OS [1] = assay: Induction of mitotic arrest in human U2OS cells assessed as mitotic index after 72 hrs by microscopic analysis; type: functional, cell-based; settings: in the assay text read “after 20 hrs” for “after 72 hrs”
Summary of the method: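 Phenotypic high content assay in U2OS osteosarcoma cells. Cells stained for phosphorylated histone H3 (mitotic marker) and Hoechst, imaged on an automated high content microscope. An algorithm scores the percentage of cells arrested in mitosis. MI EC50 is the mean of at least two independent experiments, each in triplicate.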

U2OS [2] = assay: Growth inhibition of human U2OS cells after 72 hrs by sulforhodamine B assay; type: functional
Summary of the method: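 GI50 in U2OS cells. Mean of at least two independent experiments, each in triplicate.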

U2OS [3] = assay: Induction of mitotic arrest in human U2OS cells assessed as mitotic index after 20 hrs by microscopic analysis
U2OS [4] = assay: Induction of mitotic arrest in human U2OS cells at 50 uM after 72 hrs by microscopic analysis relative to control; type: functional; settings: in the assay text read “after 20 hrs” for “after 72 hrs”
Summary of the method: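 Primary screen in U2OS cells at a single 50 μM concentration, in triplicate. Cells stained for phospho-histone H3 with Hoechst counterstain and imaged by automated high content microscopy. Percentage of mitotically arrested cells calculated by algorithm.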

Sus scrofa [5] = species on record: Sus scrofa; assay: Inhibition of porcine alpha/beta tubulin polymerization at 10 uM after 1 hr by spectrophotometric analysis
Summary of the method: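 Tubulin (3 mg/mL) incubated with compound (10 μM) and GTP at 37 °C for 1 h to monitor polymerization.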

Tubulin (Homo sapiens) = Tubulin (Homo sapiens) (UniProt P68371+Q9H4B7+P0DPH7+P68366+Q13509+Q71U36+P04350+Q3ZCM7+P07437+P68363+Q9BQE3+Q6PEY2+Q13885+Q9BVA1+Q9BUF5); assay: Binding affinity to tubulin in human U2OS cells assessed as disruption of tubulin network at 100 nM after 20 hrs by DAPI staining-based confocal microscopic analysis; type: cell-based
Summary of the method: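 U2OS cells treated with compound, then stained with DAPI and an α-tubulin antibody. Tubulin network imaged by confocal microscopy.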

[6] = Solubility of the compound at >1 uM; type: physicochemical
[7] = Stability of the compound; type: physicochemical
Sus scrofa [8] = species on record: Sus scrofa; assay: Displacement of colchicine from porcine alpha/beta tubulin assessed as decrease in colchicine fluorescence intensity at 5 to 20 uM after 1 hr by spectrophotometric analysis relative to control
Summary of the method: (§1)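 Colchicine (3 μM), tubulin (3 μM) and compound incubated 1 h at 37 °C. Colchicine fluorescence intensity read at ex/em 365/435 nm. Nocodazole served as positive control. Mean ± s.e.m. of one experiment run in triplicate.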

Sus scrofa [9] = species on record: Sus scrofa; assay: Displacement of colchicine from porcine alpha/beta tubulin assessed as decrease in colchicine fluorescence intensity after 1 hr by spectrophotometric analysis; summary of the method: as §1
Sus scrofa [10] = species on record: Sus scrofa; assay: Displacement of BODIPY-FL-vinblastine from porcine alpha/beta tubulin at 20 to 60 uM after 20 hrs by fluorescence polarization assay
Summary of the method: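 Fluorescence polarization assay with FL-BODIPY-vinblastine tracer (2 μM) and tubulin (2 μM). Unlabeled vinblastine served as positive control. Ex/em 485/520 nm. Mean ± s.e.m. of one experiment run in triplicate.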

[11] = Solubility of the compound; type: physicochemical

Row | GI50 (U2OS [2]) | EC50 (U2OS [3]) | SMILES | other results
1 | 0.15 µM | 0.51 µM | O=C(Cc1ccc(-c2ccccc2)cc1)NCc1ccco1 | inhibition (U2OS [1]): Dose-dependent effect; Activity (U2OS [4]): 40%; inhibition (Sus scrofa [5]): Active
2 | 0.011 µM | 0.028 µM | CC(=O)c1ccc(-c2ccc(CC(=O)NCc3ccccc3)cc2)cc1 | Activity (Tubulin (Homo sapiens)): Active; solubility [6]: Insoluble
3 | 0.12 µM |  | O=C(Cc1ccc(-c2ccc(OC(F)(F)F)cc2)cc1)NCc1ccco1 | 
4 |  | > 40 µM | C[C@H](NC(=O)Cc1ccc(-c2ccccc2)cc1)c1ccccc1 | 
5 |  | > 40 µM | O=C(NCc1ccco1)c1cnc2ccccc2c1 | 
6 |  | 1.9 µM | COc1ccc(CNC(=O)Cc2ccc(-c3ccccc3)cc2)cc1 | 
7 | 0.024 µM | 0.076 µM | CC(=O)c1ccc(-c2ccc(CC(=O)NCc3ccco3)cc2)cc1 | 
8 |  | 16.6 µM | O=C(Cc1ccc(-c2ccccc2)cc1)NCc1ccncc1 | 
9 |  | > 20 µM | O=C(Cc1ccc(-c2ccc(C(=O)O)cc2)cc1)NCc1ccco1 | 
10 |  | > 40 µM | O=C(NCc1ccco1)c1ccc(-c2ccccc2)cc1 | 
11 | 0.12 µM | 0.49 µM | CC(=O)Nc1cccc(-c2ccc(CC(=O)NCc3ccco3)cc2)c1 | 
12 | 0.031 µM | 0.144 µM | O=C(Cc1ccc(-c2ccc3c(c2)OCO3)cc1)NCc1ccco1 | 
13 |  | > 40 µM | O=C(Cc1ccc(-c2ccccc2)cc1)Nc1ccccc1 | 
14 |  | 12.9 µM | CC(=O)c1ccccc1-c1ccc(CC(=O)NCc2ccco2)cc1 | 
15 |  | > 40 µM | O=C(NCc1ccco1)c1cc2ccccc2o1 | 
16 |  | > 40 µM | O=C(NCc1ccco1)c1ccc(C(=O)c2ccccc2)cc1 | 

Row | GI50 (U2OS [2]) | EC50 (U2OS [3]) | SMILES | other results
17 |  | 0.25 µM | O=C(Cc1ccc(-c2ccccc2)cc1)NCc1ccccc1 | 
18 |  | 29.9 µM | CN(Cc1ccccc1)C(=O)Cc1ccc(-c2ccccc2)cc1 | 
19 | 0.021 µM | 0.051 µM | CNC(=O)c1ccc(-c2ccc(CC(=O)NCc3ccco3)cc2)cc1 | Stability [7]: Stable; Activity (Tubulin (Homo sapiens)): Active; Imax (Sus scrofa [8]): 45%; inhibition (Sus scrofa [9]): Dose-dependent effect; inhibition (Sus scrofa [10]): inactive; inhibition (Sus scrofa [5]): Active; solubility [11]: soluble
20 | 0.046 µM | 0.101 µM | CC(C)CNC(=O)c1ccc(-c2ccc(CC(=O)NCc3ccco3)cc2)cc1 | 
21 |  | > 40 µM | COc1cc(-c2ccc(CC(=O)NCc3ccco3)cc2)cc(OC)c1OC | 
22 | 0.111 µM | 0.526 µM | N#Cc1ccc(-c2ccc(CC(=O)NCc3ccco3)cc2)cc1 | inhibition (Sus scrofa [5]): Active
23 |  | 12.9 µM | O=C(Cc1ccc2ccccc2c1)NCc1ccco1 | 
24 | 0.603 µM | 1.17 µM | COc1c(C)cc(-c2ccc(CC(=O)NCc3ccco3)cc2)cc1C | 
25 |  | 9.7 µM | O=C(Cc1ccc(-c2ccccc2)cc1)NCc1ccccn1 | 
26 |  | > 40 µM | CC(C)CNC(=O)Cc1ccc(-c2ccccc2)cc1 | 
27 |  | > 40 µM | O=C(Cc1ccc(-c2ccccc2)cc1)NCc1cccc(Br)c1 | inhibition (Sus scrofa [5]): inactive
28 | 0.1 µM | 0.34 µM | Cc1ccc(-c2ccc(CC(=O)NCc3ccco3)cc2)cc1F | 
29 | 0.024 µM | 0.073 µM | COC(=O)c1ccc(-c2ccc(CC(=O)NCc3ccco3)cc2)cc1 | 
30 | 0.027 µM | 0.081 µM | COC(=O)c1ccc(-c2ccc(CC(=O)NCc3ccccc3)cc2)cc1 | 
31 |  | > 40 µM | O=C(NCc1ccco1)c1ccccc1-c1ccccc1 | 
32 |  | 4.83 µM | C[C@@H](NC(=O)Cc1ccc(-c2ccccc2)cc1)c1ccccc1 | 

Row | SMILES | GI50 (U2OS [2]) | EC50 (U2OS [3]) | other results
33 | COC(=O)Nc1nc2cc(C(=O)c3cccs3)ccc2[nH]1 [NOCODAZOLE] |  | 0.05 µM | Imax (Sus scrofa [8]): 85%; inhibition (Sus scrofa [5]): Active

— ChEMBL document CHEMBL3286391, “High content screening of diverse compound libraries identifies potent modulators of tubulin dynamics” (ACS Med Chem Lett, 2014)
